XBP1 UPR activ: adaptive UPR (XBP1) activation | AID 463104 | hit rate 0.33% among 330,000 | activation, % at 20 µM | CHO-XBP1 luciferase reporter, IRE1-XBP1 UPR activation, luminescence; percent of tunicamycin response, DMSO as zero;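 active = versus positive control, 20 µM dose yields 30% or more activation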
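Assay system: IRE1-XBP1 luciferase reporter CHO line. Input: 1000 cells/well. Buffer or medium: F12 with 10% serum. Doses: 20 µM, 1% DMSO. Times: overnight seeding at 37 °C, 6 h compound treatment at 37 °C. Technique: Steady-Glo luciferase glow luminescence, 10 min after reagent addition.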
CSC inhib: blocks cancer stem cells; hit rate 1.1% among 300,000; inhibition, % at 7.5 µM; cancer stem cell-like cells viability, luminescence; in the data active = inhibition above about 75%; tested in HMLE shEcad cells
Beta apoptosis: blocks beta cell apoptosis; INS-1E cytokine-induced death, ATP luminescence, 48 h; percent of positive-control rescue, neutral wells zero; protection from apoptosis, % (test concentration not listed); hit rate 0.8% among 300,000; AID 435005;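 active = Every replicate reaches about 75%, or at least half do and their mean reaches it too, limit read from the data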;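 note: higher means more ATP so stronger rescue from cytokine killing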
Mdm2 MdmX PPI: human Mdm2/MdmX binding inhibition; O15151+Q00987; SaOS-2 split-luciferase Mdm2/MdmX complementation, luminescence; inhibition, % at 8 µM; hit rate 3% among 330,000; AID 485346;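 active = inhibition of at least 50% at 8 µM in the primary screen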
UPR CHOP act: activators of apoptotic arm of unfolded protein response (CHOP) | activation, % at 10 µM | hit rate 0.34% among 330,000 | AID 449763 | CHO-CHOP luciferase reporter, UPR activation, luminescence; percent of tunicamycin response over DMSO baseline;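 active = at 10 µM dose, activation of 40% or more, normalized to positive control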
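Test system: CHO-CHOP cells, stable luciferase reporter of PERK-eIF2a-CHOP signalling | Quantity: 500 CHO-CHOP cells per well | Buffer or medium: F12 plus 10% serum | Compound dosing: 10 µM single point, 0.5% DMSO | Schedule: 6 h compound treatment, 37 °C | Signal: Luciferase luminescence | Control set: Tunicamycin high control, DMSO low control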
SKKanGAS inh: SKKanGAS growth inhibition | S. pyogenes SKKanGAS, kanamycin growth, BacTiter-Glo, 6 h | inhibition, % at 7.5 µM | hit rate 1.3% among 300,000 | AID 1662;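 active = mean replicate score, as percent of positive control median, at least 50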;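 note: strain carries kanamycin resistance gene driven by streptokinase promoter and grows in 40 µg/ml kanamycin; loss of luminescence reflects streptokinase promoter inhibition or plain growth inhibition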
Mdm2-MdmX conf: human Mdm2/MdmX binding inhibition, confirmed; hit rate 55% among 10,000; luminescent assay; shares compounds with Mdm2 MdmX PPI; AID 489028; inhibition, % at 8 µM; in the data active = inhibition above about 40%
Full FLuc ctr: full-length luciferase inhibition in Mdm2/MdmX counter-screen. AID 504607. inhibition, % at 8 µM. hit rate 77% among 6,200. shares compounds with Mdm2 MdmX PPI. SaOS-2 full-length luciferase counterscreen, luminescence;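 active = mean inhibition at 8 µM reaching about 37%, which flags the compound as non-specific, limit read from the data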;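 note: p53-null SaOS-2 cells with luciferase driven by a doxycycline-inducible promoter; compound on cells about two nights before reading with doxycycline added after day one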
Large screens that a line does not name were inactive (follow-up assays come after a bar, where shown). Compounds with a hit are over-represented: about 4.8% of the library has one in this group of screens.

O=C1/C(=C/c2cccs2)SC(=S)N1CCCC(=O)N(CCO)c1ccccc1	Mdm2 MdmX PPI 53 | Mdm2-MdmX conf inactive
CCCCCc1cc(=O)oc2c(C(CCN3CCCCC3)c3ccc4c(c3)OCO4)c(OC)cc(OC)c12 (stereo not drawn)	CSC inhib inconclusive, Beta apoptosis 98, Mdm2 MdmX PPI 93 | Mdm2-MdmX conf 49 | Full FLuc ctr 65
COc1ccccc1NS(=O)(=O)c1cc(NC(=O)c2sc3cc(Cl)ccc3c2Cl)ccc1C	Mdm2 MdmX PPI 53 | Mdm2-MdmX conf inactive | Full FLuc ctr 104
CCC(CC)NCc1ccc2c(c1)c1ccccc1n2CC	Mdm2 MdmX PPI 57 | Mdm2-MdmX conf 43 | Full FLuc ctr 65
O=C(Nc1nc(-c2ccncc2)cs1)c1ccco1	none
C=CCNC(=O)c1ccc(-c2nc(-c3ccc(Cl)c(Cl)c3)cs2)cc1	Mdm2 MdmX PPI 52 | Mdm2-MdmX conf inactive
CCCN1CCN(CCCNC(=O)c2ccc3c(Cl)c4c(nc3c2)CCCC4)CC1	Mdm2 MdmX PPI 70 | Mdm2-MdmX conf inactive | Full FLuc ctr 55
O=C(Nc1ccc(F)cc1)c1ccc(Br)c(S(=O)(=O)N2CCOCC2)c1	none (no result: CSC inhib)
CCCCn1nc(C(=O)Nc2ccc(-n3cnnn3)cc2)c2ccccc2c1=O	none (no result: CSC inhib, SKKanGAS inh)
Cc1ccc(N(C)C(=O)c2ccc3c(Cl)c4c(nc3c2)CCC4)cc1C	none (no result: CSC inhib)
COC(=O)c1cn[nH]c1NC(=S)Nc1ccc(C)cc1Cl	Mdm2 MdmX PPI 52, SKKanGAS inh inconclusive | Mdm2-MdmX conf inactive
CCCCn1cnc2c(c(-c3ccccc3)c(-c3ccccc3)n2Cc2ccco2)c1=N	CSC inhib 87.3, Beta apoptosis 113.6, Mdm2 MdmX PPI 97.9 | Mdm2-MdmX conf 73.2 | Full FLuc ctr 59.7
Cc1ccc(S(=O)(=O)N(Cc2ccc(C(F)(F)F)cc2)C(=O)N2CCN(C)CC2)cc1	none (no result: Beta apoptosis)
Cc1cccc(OCC(=O)NCC(=O)N/N=C/c2ccc(O)cc2O)c1	none
Cc1ccc(C)c(NC(=S)NCc2ccc3[nH]c4c(c3c2)CCCC4)c1	Mdm2 MdmX PPI 64 (no result: CSC inhib) | Mdm2-MdmX conf inactive
O=C(Nc1ccccc1OC(F)F)c1ccc(S(=O)(=O)N2CCCC2)cc1	none (no result: CSC inhib, Beta apoptosis, SKKanGAS inh)
Cc1ccc2c(c1)N(CC(=O)N1CCCCCC1)C(=O)C(C)O2 (stereo not drawn)	none
COc1ccc(C(=O)O/N=C(\N)Cc2ccc([N+](=O)[O-])cc2)c(OC)c1	Mdm2 MdmX PPI 86 | Mdm2-MdmX conf 68 | Full FLuc ctr 90
O=C(Nc1nc2ccc(S(=O)(=O)N3CCCC3)cc2s1)C1CCCCC1	Mdm2 MdmX PPI 66 | Mdm2-MdmX conf 57 | Full FLuc ctr 70
CN(C)CCOc1nc(-c2ccccc2)nc2c1oc1ccccc12	Mdm2 MdmX PPI 71 | Mdm2-MdmX conf inactive
COc1ccc(-c2ccc3c(c2)S(=O)(=O)c2cccc(C(=O)NC4CC4)c2C3=O)cc1OC	Mdm2 MdmX PPI 72 (no result: SKKanGAS inh) | Mdm2-MdmX conf 52 | Full FLuc ctr 46
O=C(CSc1cc(Cl)ccc1Cl)NCCN1C(=O)CSC1=O	none (no result: SKKanGAS inh)
Cc1cc(C(=O)COC(=O)c2ccc(O)cc2)c(C)n1-c1ccccc1F	Mdm2 MdmX PPI 57 (no result: CSC inhib) | Mdm2-MdmX conf 64 | Full FLuc ctr 138
Cc1cc(C(=O)Cn2nnc3ccccc3c2=O)c(C)n1-c1ccccc1F	Mdm2 MdmX PPI 85 | Mdm2-MdmX conf 78 | Full FLuc ctr 103
N#Cc1ccc(NC(=O)Nc2ccc(Cl)cc2)cc1	Beta apoptosis 105.3, Mdm2 MdmX PPI 84.8, SKKanGAS inh 55.5 (no result: CSC inhib) | Mdm2-MdmX conf 88.4 | Full FLuc ctr 44.7
COc1cc(-c2nnc3sc(C4CCCCC4)nn23)cc(OC)c1OC	Mdm2 MdmX PPI 57 | Mdm2-MdmX conf inactive
CCOc1ccc(C(=O)NCc2ccco2)cc1OC	none (no result: CSC inhib, Beta apoptosis)
Cc1cc(C(=O)COC(=O)C2=NNC(=O)CC2)c(C)n1-c1ccccc1	none (no result: CSC inhib, Beta apoptosis)
CCOc1ccc(CN(C)C(=O)CCNC(=O)c2ccco2)cc1	none (no result: SKKanGAS inh)
c1ccc(C[C@H]2CN=C(Nc3ccccc3)N2CCCC2CCCC2)cc1	none
Cc1nnsc1C(=O)N/N=C/c1ccc2ccccc2c1O	CSC inhib 78, Beta apoptosis 125, Mdm2 MdmX PPI 63, SKKanGAS inh 56 | Mdm2-MdmX conf 75 | Full FLuc ctr inactive
C=CCn1c(O)c(C=Nc2ccc(CN3CCCCC3)cc2)c(=O)[nH]c1=S	none
COc1ccc(C(CNC(=O)c2ccc(S(=O)(=O)N3CCCC3)cc2)N(C)C)cc1OC (stereo not drawn)	none (no result: CSC inhib)
COc1ccc(Cl)cc1C(Nc1cccnc1)c1ccc2cccnc2c1O (stereo not drawn)	Mdm2 MdmX PPI 67, SKKanGAS inh 69 (no result: Beta apoptosis) | Mdm2-MdmX conf 63 | Full FLuc ctr 44
Cc1c(C(=O)N2CCN(c3ccccc3)CC2)sc2ncnc(N3CCN(c4ccccn4)CC3)c12	none
CCCCCCN[C@H]1CCC2C3CC=C4C[C@@H](O)CC[C@]4(C)C3CC[C@@]21C (stereo partly drawn)	none (no result: SKKanGAS inh)
CS(=O)(=O)c1ccc(Cl)c(NC(=O)CSc2nc3ccccc3c(=O)n2Cc2ccco2)c1	none
Fc1ccccc1CNc1ncnc2sccc12	none
Fc1cc(F)c(F)c(SCn2cc(Br)cn2)c1F	none (no result: CSC inhib, Beta apoptosis, SKKanGAS inh)
COc1cccc(/C=C2\Sc3ccc(C(=O)NCc4cccnc4)cc3N(C)C2=O)c1	none
O=C1C=C(c2cccs2)C[C@H](c2ccccc2)[C@H]1n1nnc([N+](=O)[O-])n1	CSC inhib 149.3, Beta apoptosis 101.0, Mdm2 MdmX PPI 73.6 | Mdm2-MdmX conf 54.1 | Full FLuc ctr 171.5
COc1cc(/C=N/NS(=O)(=O)c2ccc(C)cc2)ccc1OCc1cccc(C(=O)O)c1	none (no result: CSC inhib)
Cc1ccc(N(CC(=O)Nc2cc(Cl)ccc2Oc2ccccc2)S(C)(=O)=O)cc1C	Mdm2 MdmX PPI 52 | Mdm2-MdmX conf inactive
Cn1c(NCC(O)c2ccccc2)nc2c1c(=O)n(Cc1ccc(Cl)c(Cl)c1)c(=O)n2C (stereo not drawn)	Mdm2 MdmX PPI 63 | Mdm2-MdmX conf inactive
Cc1ccc(S(=O)(=O)c2nc(-c3ccccc3F)oc2N2CC(C)OC(C)C2)cc1 (stereo not drawn)	none (no result: Beta apoptosis)
Clc1ccc(CN2CCc3c([nH]c4ccccc34)C2)cc1Cl	CSC inhib 124, Mdm2 MdmX PPI 96 | Mdm2-MdmX conf inactive | Full FLuc ctr 48
C/C(=N\NS(=O)(=O)c1c(C)cc(C)cc1C)c1ccncc1	none
O=C(NC1CCCCC1)c1cc(S(=O)(=O)N2CCOCC2)ccc1Cl	none
CCn1c(=N)n(CC(=O)c2cccc([N+](=O)[O-])c2)c2ccccc21	none
Cc1ccc(C)c(NC(=O)Cn2nnc(C(=O)NCc3cccs3)c2N)c1	Mdm2 MdmX PPI 65.0 | Mdm2-MdmX conf inactive
Cc1cccc(NC(=O)CCS(=O)(=O)c2ccc(Cl)cc2)c1	none

Assay outcomes (PubChem)
